Results published in ChEMBL document CHEMBL1135512 (J Med Chem, 2002).

Columns and labels:
[1] = system: Plasmodium falciparum; assay: In vitro inhibitory activity against multidrug-resistant Plasmodium falciparum W2 Indochina; type: functional, organism-based; details: Plasmodium falciparum
Procedure, shortened: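 Clone W2 (Indochina), sorbitol-synchronized, was grown in RPMI 1640 with 10% human serum, 25 mM HEPES and 25 mM NaHCO3, at final parasitemia 0.5% and hematocrit 1.5%. The drug was present for 48 h at 37 °C under 10% O2/6% CO2/84% N2. Growth was read as 3H-hypoxanthine uptake (1 μCi/well). IC50 came from nonlinear regression of log-dose/response as the geometric mean with 95% CI.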

[2] = system: Plasmodium falciparum; assay: Percent reversal against Plasmodium falciparum W2 at 1 uM DEEA; type: functional
[3] = Partition coefficient (logD7.0); type: physicochemical; details: octanol/water, pH 7; read-out: logD
[4] = Cytotoxicity against Chinese hamster ovary cells; type: cell-based, Cricetulus griseus
Procedure, shortened: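 Cells were then exposed to graded drug concentrations for 48 h at 37 °C, 5% CO2. MTT (1 mg/mL in PBS) was added for 3 h, and formazan was dissolved in DMSO and read at 570/630 nm. IC50 came from nonlinear regression versus drug-free wells.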

[5] = system: Plasmodium falciparum; assay: Accumulation coefficient of chloroquine at 1 uM-10 uM of DEEA against Plasmodium falciparum W2; Range is from 19-23; type: functional
Procedure, shortened: (§1)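 W2 infected erythrocytes were suspended in RPMI 1640 with 25 mM HEPES and 25 mM NaHCO3 (2% parasitemia, 2% hematocrit). They were mixed over silicone oil with buffer holding [3H]CQ (26 Ci/mmol) plus DEEA at 1 or 10 μM. Incubation was 1 h at 37 °C under 10% O2/6% CO2/84% N2, followed by 1 min centrifugation. Ratio = parasite [3H]CQ (infected minus uninfected cells) / same-volume buffer.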

[6] = system: Plasmodium falciparum; assay: Concentration required to reduce chloroquine IC50 by 50%; type: functional, organism-based; details: Plasmodium falciparum
Procedure, shortened: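 Synergy isotopic microtest on sorbitol-synchronized W2 (Indochina) and 3D7 in RPMI 1640 with 10% human serum, HEPES/NaHCO3, parasitemia 0.5%, hematocrit 1.5%. CQ was combined with subinhibitory fixed DEEA concentrations, and 3H-hypoxanthine was added for 48 h at 37 °C under 10% O2/6% CO2/84% N2. Reversal IC50 is the DEEA concentration halving CQ IC50, found by nonlinear regression of log-dose/IC50.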

[7] = Partition coefficient (logP); type: physicochemical; details: octanol/water; read-out: logP
[8] = In vitro hemolytic concentration on uninfected erythrocytes.; type: functional, Homo sapiens
Procedure, shortened: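 Washed A+ human erythrocytes were held at 1.5% hematocrit in RPMI 1640 with 10% human serum, 25 mM HEPES and 25 mM NaHCO3. Drug (2 mM to 1 μM final, triplicate) was added for 42 h at 37 °C under 10% O2/6% CO2. Released hemoglobin in supernatant was measured with TMB/H2O2 at 455 nm. HC50 is relative to 5% saponin lysis, by nonlinear regression.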

[9] = system: Plasmodium falciparum; assay: Accumulation coefficient of chloroquine at 1 uM-10 uM of DEEA against Plasmodium falciparum W2; Range is from 62-63; type: functional
[10] = Dissociation constant (pKa); type: physicochemical
[11] = system: Plasmodium falciparum; assay: Accumulation coefficient of chloroquine at 1 uM-10 uM of DEEA against Plasmodium falciparum W2; Range is from 16-71; type: functional; procedure, shortened: as §1
[12] = system: Plasmodium falciparum; assay: Percent reversal against Plasmodium falciparum W2 at 1 uM DEEA
[13] = system: Plasmodium falciparum; assay: Accumulation coefficient of chloroquine at 1 uM-10 uM of DEEA against Plasmodium falciparum W2; type: functional; procedure, shortened: as §1
[14] = system: Plasmodium falciparum; assay: Accumulation coefficient of chloroquine at 1 um-10 uM of DEEA against Plasmodium falciparum W2;Range is from 14-15; type: functional; procedure, shortened: as §1
[15] = system: Plasmodium falciparum; assay: Accumulation coefficient of chloroquine at 1 uM -10 uM of DEEA against Plasmodium falciparum W2; Range is from 15-101; type: functional; procedure, shortened: as §1
[16] = system: Plasmodium falciparum; assay: Accumulation coefficient of chloroquine at 1 uM-10 uM of DEEA against Plasmodium falciparum W2; Range is from 18-16; type: functional

Structure (SMILES) | IC50 [1] [µM] | Reversal [2] [%] | logD [3] | Cytotoxicity [4] [µM] | Accumulation coefficient [5] | IC50 [6] [µM] | logP [7] | HC50 [8] [µM] | Accumulation coefficient [9] | pKa [10] | Accumulation coefficient [11] | Reversal [12] [%] | Accumulation coefficient [13] | Accumulation coefficient [14] | Accumulation coefficient [15] | Accumulation coefficient [16]
CC1C2c3ccccc3C(c3ccccc32)C1C(=O)/N=C/N(C)C (stereo unspecified) | 51 | 0 | 3.26 | > 2000 | 23 | 40 | 3.26 | >2000 |  |  |  |  |  |  |  | 
CCOC(=O)C1C2c3ccccc3C(c3ccccc32)C1N(C)C (stereo unspecified) | 34 | 0 | 3 | > 2000 |  | 3.1 | 3.6 | >2000 | 63 | 7.48 |  |  |  |  |  | 
CN(C)CCNC1CC2c3ccccc3C1c1ccccc12 (stereo unspecified) | 8 | 63 | -1.5 | 695 |  | 0.8 | 3.17 | 644 |  | 9.48 | 71 |  |  |  |  | 
CC1C2c3ccccc3C(c3ccccc32)C1C(N)=O (stereo unspecified) | 41 |  | 2.89 | > 2000 |  | 20 | 2.89 | >2000 |  | -0.89 |  | 0 | 22 |  |  | 
CC1C2c3ccccc3C(c3ccccc32)C1C(=O)Nc1ccccn1 (stereo unspecified) | 302 | 0 | 4.16 | 205 |  |  | 4.17 | 1827 |  | 5.27 |  |  |  | 15 |  | 
CC1C2c3ccccc3C(c3ccccc32)C1C(=O)Nc1ccncc1 (stereo unspecified) | 833 | 21 | 3.85 | > 500 |  | 1490 | 3.85 | >2000 |  | 5.27 |  |  |  |  | 101 | 
CN(C)C1C2c3ccccc3C(c3ccccc32)C1C(=O)O (stereo unspecified) | > 50 | 0 | 0.1 | > 2000 |  | > 100 | 2.7 | >2000 |  | 8.3 |  |  |  |  |  | 18
